In ChEMBL document CHEMBL4689842, “EUbOPEN Chemogenomics Library wave 1” (2021):
“And” between values parts separate entries of the source, which are not always exact repeats. Equal values may be shown once.

System: HEK-293T
Assay: Multiplex assay against HEK293T;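 on Population Tubulin-Different-Phenotype (%): share of the cells with healthy nuclei that show this phenotype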
Type: toxicity, cell-based
Details: human
How it was run: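 Live cells were stained at seeding with Hoechst33342, BioTracker Green Microtubule Cytoskeleton Dye, MitoTracker Red and Annexin V Alexa Fluor 680. Following compound addition, they were imaged on a CQ1 microscope at 37°C and 5% CO2 and gated by CellPathfinder machine learning into Hoechst high-intensity objects or normal cells, with normal cells split into healthy, pyknosed or fragmented nuclei and pyknosed cells into mitotic or apoptotic. Tubulin, mitochondrial-mass and membrane-permeability phenotypes are per cents of healthy-nucleus cells.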

[1] = 12 h, 1 µM, compound concentration 1 uM, replicate 1
[2] = 12 h, 1 µM, compound concentration 1 uM, replicate 2
[3] = 12 h, 10 µM, compound concentration 10 uM, replicate 1
[4] = 12 h, 10 µM, compound concentration 10 uM, replicate 2
[5] = 24 h, 1 µM, compound concentration 1 uM, replicate 1
[6] = 24 h, 1 µM, compound concentration 1 uM, replicate 2
[7] = 24 h, 10 µM, compound concentration 10 uM, replicate 1
[8] = 24 h, 10 µM, compound concentration 10 uM, replicate 2
[9] = 48 h, 1 µM, compound concentration 1 uM, replicate 1
[10] = 48 h, 1 µM, compound concentration 1 uM, replicate 2
[11] = 48 h, 10 µM, compound concentration 10 uM, replicate 1
[12] = 48 h, 10 µM, compound concentration 10 uM, replicate 2

Compound: CN1C2CCC1CC(OC(c1ccc(F)cc1)c1ccc(F)cc1)C2.Cl (configuration not stated)
- Population Apoptotic (%) [1]: 50%
- Population Fragmented Nuclei (%) [1]: 12%
- Population Healthy Nuclei (%) [1]: 27%
- Population Hoechst High Intensity Objects (%) [1]: 12%
- Population Membrane Permeable-Phenotype (%) [1]: 2%
- Population Mitochondria Different-Phenotype (%) [1]: 84%
- Population Mitotic Cells (%) [1]: 50%
- Population Normal (%) [1]: 87%
- Population Pyknosed Nuclei (%) [1]: 60%
- Population Tubulin-Different-Phenotype (%) [1]: 58%
- Total Cell Count [1]: 303
- Population Apoptotic (%) [2]: 18%
- Population Fragmented Nuclei (%) [2]: 2%
- Population Healthy Nuclei (%) [2]: 43%
- Population Hoechst High Intensity Objects (%) [2]: 3%
- Population Membrane Permeable-Phenotype (%) [2]: 18%
- Population Mitochondria Different-Phenotype (%) [2]: 35%
- Population Mitotic Cells (%) [2]: 81%
- Population Normal (%) [2]: 96%
- Population Pyknosed Nuclei (%) [2]: 54%
- Population Tubulin-Different-Phenotype (%) [2]: 56%
- Total Cell Count [2]: 252
- Population Apoptotic (%) [3]: 80%
- Population Fragmented Nuclei (%) [3]: 9%
- Population Healthy Nuclei (%) [3]: 25%
- Population Hoechst High Intensity Objects (%) [3]: 13%
- Population Membrane Permeable-Phenotype (%) [3]: 1%
- Population Mitochondria Different-Phenotype (%) [3]: 100%
- Population Mitotic Cells (%) [3]: 19%
- Population Normal (%) [3]: 86%
- Population Pyknosed Nuclei (%) [3]: 65%
- Population Tubulin-Different-Phenotype (%) [3]: 98%
- Total Cell Count [3]: 280
- Population Apoptotic (%) [4]: 63%
- Population Fragmented Nuclei (%) [4]: 3%
- Population Healthy Nuclei (%) [4]: 21%
- Population Hoechst High Intensity Objects (%) [4]: 6%
- Population Membrane Permeable-Phenotype (%) [4]: 2%
- Population Mitochondria Different-Phenotype (%) [4]: 92%
- Population Mitotic Cells (%) [4]: 36%
- Population Normal (%) [4]: 93%
- Population Pyknosed Nuclei (%) [4]: 74%
- Population Tubulin-Different-Phenotype (%) [4]: 95%
- Total Cell Count [4]: 201
- Population Apoptotic (%) [5]: 48%
- Population Fragmented Nuclei (%) [5]: 15%
- Population Healthy Nuclei (%) [5]: 19%
- Population Hoechst High Intensity Objects (%) [5]: 14%
- Population Membrane Permeable-Phenotype (%) [5]: 10%
- Population Mitochondria Different-Phenotype (%) [5]: 76%
- Population Mitotic Cells (%) [5]: 51%
- Population Normal (%) [5]: 85%
- Population Pyknosed Nuclei (%) [5]: 64%
- Total Cell Count [5]: 295
- Population Apoptotic (%) [6]: 22%
- Population Fragmented Nuclei (%) [6]: 4%
- Population Healthy Nuclei (%) [6]: 49%
- Population Hoechst High Intensity Objects (%) [6]: 1%
- Population Membrane Permeable-Phenotype (%) [6]: 12%
- Population Mitochondria Different-Phenotype (%) [6]: 35%
- Population Mitotic Cells (%) [6]: 77%
- Population Normal (%) [6]: 98%
- Population Pyknosed Nuclei (%) [6]: 46%
- Population Tubulin-Different-Phenotype (%) [6]: 64%
- Total Cell Count [6]: 305
- Population Apoptotic (%) [7]: 79%
- Population Fragmented Nuclei (%) [7]: 16%
- Population Healthy Nuclei (%) [7]: 13%
- Population Hoechst High Intensity Objects (%) [7]: 20%
- Population Membrane Permeable-Phenotype (%) [7]: 3%
- Population Mitochondria Different-Phenotype (%) [7]: 100%
- Population Mitotic Cells (%) [7]: 20%
- Population Normal (%) [7]: 79%
- Population Pyknosed Nuclei (%) [7]: 70%
- Population Tubulin-Different-Phenotype (%) [7]: 96%
- Total Cell Count [7]: 292
- Population Apoptotic (%) [8]: 88%
- Population Fragmented Nuclei (%) [8]: 3%
- Population Healthy Nuclei (%) [8]: 28%
- Population Hoechst High Intensity Objects (%) [8]: 7%
- Population Membrane Permeable-Phenotype (%) [8]: 1%
- Population Mitochondria Different-Phenotype (%) [8]: 96%
- Population Mitotic Cells (%) [8]: 11%
- Population Normal (%) [8]: 92%
- Population Pyknosed Nuclei (%) [8]: 67%
- Population Tubulin-Different-Phenotype (%) [8]: 86%
- Total Cell Count [8]: 190
- Population Apoptotic (%) [9]: 47%
- Population Fragmented Nuclei (%) [9]: 20%
- Population Healthy Nuclei (%) [9]: 21%
- Population Hoechst High Intensity Objects (%) [9]: 19%
- Population Membrane Permeable-Phenotype (%) [9]: 7%
- Population Mitochondria Different-Phenotype (%) [9]: 53%
- Population Mitotic Cells (%) [9]: 52%
- Population Normal (%) [9]: 80%
- Population Pyknosed Nuclei (%) [9]: 58%
- Population Tubulin-Different-Phenotype (%) [9]: 67%
- Total Cell Count [9]: 329
- Population Apoptotic (%) [10]: 11%
- Population Fragmented Nuclei (%) [10]: 4%
- Population Healthy Nuclei (%) [10]: 77%
- Population Hoechst High Intensity Objects (%) [10]: 2%
- Population Membrane Permeable-Phenotype (%) [10]: 15%
- Population Mitochondria Different-Phenotype (%) [10]: 15%
- Population Mitotic Cells (%) [10]: 89%
- Population Normal (%) [10]: 97%
- Population Pyknosed Nuclei (%) [10]: 18%
- Population Tubulin-Different-Phenotype (%) [10]: 52%
- Total Cell Count [10]: 565
- Population Apoptotic (%) [11]: 78%
- Population Fragmented Nuclei (%) [11]: 21%
- Population Healthy Nuclei (%) [11]: 8%
- Population Hoechst High Intensity Objects (%) [11]: 21%
- Population Membrane Permeable-Phenotype (%) [11]: 0%
- Population Mitochondria Different-Phenotype (%) [11]: 100%
- Population Mitotic Cells (%) [11]: 21%
- Population Normal (%) [11]: 78%
- Population Pyknosed Nuclei (%) [11]: 69%
- Population Tubulin-Different-Phenotype (%) [11]: 95%
- Total Cell Count [11]: 285
- Population Apoptotic (%) [12]: 75%
- Population Fragmented Nuclei (%) [12]: 9%
- Population Healthy Nuclei (%) [12]: 55%
- Population Hoechst High Intensity Objects (%) [12]: 10%
- Population Membrane Permeable-Phenotype (%) [12]: 1%
- Population Mitochondria Different-Phenotype (%) [12]: 96%
- Population Mitotic Cells (%) [12]: 24%
- Population Normal (%) [12]: 89%
- Population Pyknosed Nuclei (%) [12]: 34%
- Population Tubulin-Different-Phenotype (%) [12]: 85%
- Total Cell Count [12]: 207

Compound: Cn1nc(C(=O)NCc2ccc(C(=O)O)cc2)cc1-c1ccc2[nH]ccc2c1 [BI 4395]
- Population Apoptotic (%) [3]: 20% and 23%
- Population Fragmented Nuclei (%) [3]: 9% and 10%
- Population Healthy Nuclei (%) [3]: 78% and 75%
- Population Hoechst High Intensity Objects (%) [3]: 9% and 8%
- Population Membrane Permeable-Phenotype (%) [3]: 4% and 2%
- Population Mitochondria Different-Phenotype (%) [3]: 2% and 7%
- Population Mitotic Cells (%) [3]: 79% and 76%
- Population Normal (%) [3]: 90% and 91%
- Population Pyknosed Nuclei (%) [3]: 12% and 14%
- Population Tubulin-Different-Phenotype (%) [3]: 2% and 3%
- Total Cell Count [3]: 895 and 750
- Population Apoptotic (%) [4]: 5% and 6%
- Population Healthy Nuclei (%) [4]: 84%
- Population Hoechst High Intensity Objects (%) [4]: 1%
- Population Membrane Permeable-Phenotype (%) [4]: 1%
- Population Mitochondria Different-Phenotype (%) [4]: 4%
- Population Mitotic Cells (%) [4]: 94% and 93%
- Population Normal (%) [4]: 98%
- Population Pyknosed Nuclei (%) [4]: 5% and 4%
- Population Tubulin-Different-Phenotype (%) [4]: 4%
- Total Cell Count [4]: 1558 and 1918
- Population Apoptotic (%) [7]: 15% and 13%
- Population Fragmented Nuclei (%) [7]: 11% and 14%
- Population Healthy Nuclei (%) [7]: 81% and 80%
- Population Hoechst High Intensity Objects (%) [7]: 6% and 4%
- Population Membrane Permeable-Phenotype (%) [7]: 9% and 6%
- Population Mitochondria Different-Phenotype (%) [7]: 2% and 4%
- Population Mitotic Cells (%) [7]: 84% and 86%
- Population Normal (%) [7]: 93% and 95%
- Population Pyknosed Nuclei (%) [7]: 6% and 5%
- Population Tubulin-Different-Phenotype (%) [7]: 3% and 5%
- Total Cell Count [7]: 1152 and 1021
- Population Fragmented Nuclei (%) [8]: 26% and 29%
- Population Healthy Nuclei (%) [8]: 71% and 68%
- Population Hoechst High Intensity Objects (%) [8]: 2% and 3%
- Population Membrane Permeable-Phenotype (%) [8]: 4%
- Population Mitochondria Different-Phenotype (%) [8]: 1%
- Population Mitotic Cells (%) [8]: 98% and 91%
- Population Normal (%) [8]: 97% and 96%
- Population Pyknosed Nuclei (%) [8]: 2% and 1%
- Total Cell Count [8]: 2665 and 3275
